Assay results taken from ChEMBL document CHEMBL1287652, “QSAR modeling, synthesis and bioassay of diverse leukemia RPMI-8226 cell line active agents” (2010).

How the values were obtained:
Assay type in all cases: functional
[1] = test system: CCRF-CEM; test: Antitumor activity against human CCRF-CEM cells at 10 uM after 48 hrs by sulforhodamine B assay relative to control; settings: values are per cent of control
Outline: (§1)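 Single-dose screen in a 55-line panel. Cells in RPMI-1640 with 5% FBS and 2 mM glutamine were preincubated for 24 h, then exposed to compound (DMSO stock diluted in medium) for 48 h at 37 °C with 5% CO2. Cells were fixed with cold TCA, stained with 0.4% SRB in 1% acetic acid, and dye was solubilized in 10 mM Tris base and read at 515 nm. Growth is given as percent of untreated control.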

[2] = test system: HL-60(TB); test: Antitumor activity against human HL-60(TB) cells at 10 uM after 48 hrs by sulforhodamine B assay relative to control; settings: HL-60, 48 h
Outline: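 Single-dose NCI screen. Cells were in RPMI-1640 with 5% FBS and 2 mM L-glutamine, plated by doubling time and held 24 h at 37 °C in 5% CO2 before dosing. Exposure was 48 h. Suspension cells were fixed in situ with TCA (final 16%), SRB-stained, and read at 515 nm. Percentage growth was expressed relative to untreated control cells.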

[3] = test system: HOP-62; test: Antitumor activity against human HOP62 cells at 10 uM after 48 hrs by sulforhodamine B assay relative to control; settings: HOP-62, 48 h, values are per cent of control; outline: as §1
[4] = test system: NCI-H460; test: Antitumor activity against human NCI-H460 cells at 10 uM after 48 hrs by sulforhodamine B assay relative to control; settings: NCI-H460, 48 h, values are per cent of control
Outline: (§2)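 NCI panel lines were grown in RPMI-1640 with 5% FBS and 2 mM L-glutamine and seeded at 5000–40,000 cells/well according to doubling time. After 24 h at 37 °C, 5% CO2, one dose from a DMSO stock was added for 48 h. Cells were TCA-fixed (10% final adherent, 16% suspension), SRB-stained and read at 515 nm. Percent growth is relative to untreated control.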

[5] = test system: COLO 205; test: Antitumor activity against human COLO205 cells at 10 uM after 48 hrs by sulforhodamine B assay relative to control; settings: COLO 205, 48 h, values are per cent of control; outline: as §1
[6] = test system: HCT-116; test: Antitumor activity against human HCT116 cells at 10 uM after 48 hrs by sulforhodamine B assay relative to control; settings: HCT-116, 48 h, values are per cent of control; outline: as §1
[7] = test system: KM12; test: Antitumor activity against human KM12 cells at 10 uM after 48 hrs by sulforhodamine B assay relative to control; settings: KM12, 48 h, values are per cent of control; outline: as §1
[8] = test system: SW-620; test: Antitumor activity against human SW620 cells at 10 uM after 48 hrs by sulforhodamine B assay relative to control; settings: SW-620, 48 h, values are per cent of control
Outline: (§3)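 NCI panel line grown in RPMI-1640 with 5% FBS and 2 mM L-glutamine, plated at 5000–40,000 cells/well, 24 h preincubation. Single final 10 µM from DMSO stock, 48 h at 37 °C, 5% CO2. TCA fixation (10% adherent, 16% suspension), SRB stain, absorbance 515 nm. Percent growth relative to untreated control.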

[9] = test system: SF-268; test: Antitumor activity against human SF268 cells at 10 uM after 48 hrs by sulforhodamine B assay relative to control; settings: SF-268, 48 h, values are per cent of control; outline: as §2
[10] = test system: SNB-19; test: Antitumor activity against human SNB19 cells at 10 uM after 48 hrs by sulforhodamine B assay relative to control; settings: SNB-19, 48 h, values are per cent of control; outline: as §2
[11] = test system: SNB-75; test: Antitumor activity against human SNB75 cells at 10 uM after 48 hrs by sulforhodamine B assay relative to control; settings: SNB-75, 48 h, values are per cent of control; outline: as §2
[12] = test system: SK-MEL-2; test: Antitumor activity against human SK-MEL-2 cells at 10 uM after 48 hrs by sulforhodamine B assay relative to control; settings: SK-MEL-2, 48 h, values are per cent of control; outline: as §2
[13] = test system: SK-MEL-28; test: Antitumor activity against human SK-MEL-28 cells at 10 uM after 48 hrs by sulforhodamine B assay relative to control; settings: SK-MEL-28, 48 h, values are per cent of control; outline: as §2
[14] = test system: IGROV-1; test: Antitumor activity against human IGROV1 cells at 10 uM after 48 hrs by sulforhodamine B assay relative to control; settings: IGROV-1, 48 h, values are per cent of control; outline: as §1
[15] = test system: 786-0; test: Antitumor activity against human 786-0 cells at 10 uM after 48 hrs by sulforhodamine B assay relative to control; settings: 786-0, 48 h, values are per cent of control; outline: as §1
[16] = test system: UO-31; test: Antitumor activity against human UO31 cells at 10 uM after 48 hrs by sulforhodamine B assay relative to control; settings: UO-31, 48 h, values are per cent of control; outline: as §3
[17] = test system: PC-3; test: Antitumor activity against human PC3 cells at 10 uM after 48 hrs by sulforhodamine B assay relative to control; settings: PC-3, 48 h, values are per cent of control; outline: as §2
[18] = test system: DU-145; test: Antitumor activity against human DU145 cells at 10 uM after 48 hrs by sulforhodamine B assay relative to control; settings: DU-145, 48 h, values are per cent of control; outline: as §1
[19] = test system: MDA-MB-231; test: Antitumor activity against human MDA-MB-231 cells at 10 uM after 48 hrs by sulforhodamine B assay relative to control; settings: MDA-MB-231, 48 h, values are per cent of control; outline: as §1
[20] = test system: BT-549; test: Antitumor activity against human BT549 cells at 10 uM after 48 hrs by sulforhodamine B assay relative to control; settings: BT-549, 48 h, values are per cent of control; outline: as §1
[21] = test system: MDA-MB-468; test: Antitumor activity against human MDA-MB-468 cells at 10 uM after 48 hrs by sulforhodamine B assay relative to control; settings: MDA-MB-468, 48 h, values are per cent of control; outline: as §2
[22] = test system: SK-MEL-2; test: Antitumor activity against human SK-MEL-2 cells after 48 hrs by sulforhodamine B assay; settings: SK-MEL-2, 48 h
Outline: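 Cells were cultured in RPMI-1640 (5% FBS, 2 mM L-glutamine), pre-incubated for 24 h with time-zero plates TCA-fixed, then exposed for 48 h to five serial dilutions. The SRB read-out at 515 nm used time-zero, control and test absorbances. GI50 solves [(Ti−Tz)/(C−Tz)]×100 = 50 (net protein increase). TGI is the concentration giving 100% growth inhibition.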

[23] = test system: IGROV-1; test: Antitumor activity against human IGROV1 cells after 48 hrs by sulforhodamine B assay; settings: IGROV-1, 48 h
Outline: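 Cells were grown in RPMI-1640 with 5% FBS and 2 mM L-glutamine, plated at 5000–40,000 cells/well, and preincubated for 24 h. A time-zero plate was TCA-fixed. Compounds were added from DMSO stock at five concentrations for 48 h at 37 °C. Cells were fixed with TCA (adherent 10%, suspension 16%) and stained with SRB, and A515 was read. GI50 and TGI were calculated from Tz, control and test absorbances.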

[24] = test system: HOP-92; test: Antitumor activity against human HOP92 cells at 10 uM after 48 hrs by sulforhodamine B assay relative to control; settings: HOP-92, 48 h, values are per cent of control; outline: as §1

SMILES | inhibition at 10 µM [2] | growth, % of control at 10 µM [3] | growth, % of control at 10 µM [4] | growth, % of control at 10 µM [5] | growth, % of control at 10 µM [6] | growth, % of control at 10 µM [7] | growth, % of control at 10 µM [8] | growth, % of control at 10 µM [9] | growth, % of control at 10 µM [10] | growth, % of control at 10 µM [11] | growth, % of control at 10 µM [12] | growth, % of control at 10 µM [13] | growth, % of control at 10 µM [14] | growth, % of control at 10 µM [15] | growth, % of control at 10 µM [16] | growth, % of control at 10 µM [17] | growth, % of control at 10 µM [18] | growth, % of control at 10 µM [19] | growth, % of control at 10 µM [20] | growth, % of control at 10 µM [21] | other results
COc1ccc(NC(=O)Nc2ccccc2OCCCOc2ccccc2NC(=O)Nc2ccc(OC)cc2)cc1 | 18.8% | 38.5% | 17.7% | 18.6% | -36.8% | 23.8% | 0.7% | 50.7% | 47.6% | -34.8% | 65.8% | 45.7% | 4.9% | -31.5% | -20.7% | -36.5% | 39.4% | 34% | 81.2% | 22.6% | growth, % of control at 10 µM [1]: -7.12%; GI50 [22]: > 100 µM; TGI [22]: > 100 µM; GI50 [23]: > 100 µM; TGI [23]: > 100 µM
COc1ccc(NC(=O)Nc2ccc(OCCCOc3ccc(NC(=O)Nc4ccc(OC)cc4)cc3)cc2)cc1 | 90.4% | 95.7% | 96.8% | 124% | 83.3% | 117% | 118% | 103% | 94.5% | 101% | 108% | 204% | 90.2% | 86.9% | 71.4% | 108% | 107% | 93.3% | 88.1% | 91.1% | growth, % of control at 10 µM [24]: 81.5%
O=C(Nc1ccc(Cl)cc1)Nc1ccc(OCCCOc2ccc(NC(=O)Nc3ccc(Cl)cc3)cc2)cc1 | 105% | 96.2% | 103% | 166% | 94.8% | 110% | 104% | 125% | 108% | 92.2% | 118% | 111% | 85.1% | 93.7% | 68.8% | 93% | 121% | 111% | 102% | 114% | growth, % of control at 10 µM [1]: 157%; growth, % of control at 10 µM [24]: 181%
